Columns and labels:
[1] = organism: Cavia porcellus; test: Binding affinity of compound was measured on electrically stimulated guinea pig ileal longitudinal muscle myenteric plexus (GPI) preparation using PL017 as standard antagonist; format: functional; conditions: Muscle tissue
Procedure, shortened: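 Electrically stimulated guinea pig ileum longitudinal muscle–myenteric plexus (male Hartley, 250–500 g) in oxygenated Krebs at 37 °C, 1 g tension; 0.1 Hz, 0.4-ms pulses. Tissue preincubated 30 min with 1 μM compound, washed 30 min, then cumulative PL-017 curve repeated. Ke = [antagonist]/(IC50 ratio − 1); n ≥ 3.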

[2] = organism: Mus musculus; test: (§1) Partial agonist activity expressed as inhibition of contraction of mouse vas deferens (MVD) smooth muscle at 1 uM conc.; format: functional, Muscle tissue
Procedure, shortened: (§2)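 Agonist action on electrically driven tissues at 37 °C: GPI (1 g tension, 0.4-ms pulses) and Mg-free MVD (0.5 g, 2-ms pulses), 0.1 Hz. Percent inhibition of contraction height read 10 min after 1 μM compound; for stronger agonists, IC50 from concentration–response curves (2–4 tissues, nonlinear least squares). Selectivity = GPI IC50/MVD IC50.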

[3] = target: Delta-type opioid receptor (Mus musculus) (UniProt P32300); test: Displacement of DPDPE from Opioid receptor delta 1 of mouse vas deferens (MVD)smooth muscle
Procedure, shortened: (§3)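 Mouse vas deferens (male ICR, 25–40 g) in Mg-free oxygenated Krebs at 37 °C, 0.5 g tension; transmural 0.1 Hz, 2-ms pulses, supramaximal voltage. Control DPDPE curve first; then 1 μM compound 30 min, 30 min wash, cumulative DPDPE curve (3-min steps) repeated. IC50 ratio = shifted/control IC50; Ke = [antagonist]/(ratio − 1); n ≥ 3.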

[4] = target: T1, Kappa-type opioid receptor (Cavia porcellus, UniProt P41144); test: Displacement of [125I]OXY from Opioid receptor kappa 2b of guinea pig brain membranes (pretreated with BIT(mu) and FIT(delta) and in the presence of (-)U50,488)
Procedure, shortened: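 Guinea pig brain membranes depleted of μ/δ sites by BIT and FIT, labelled with 0.01 nM [125I]IOXY in presence of 5 μM (−)U50,488. Incubation 4–6 h at 4 °C in 50 mM Tris-HCl pH 7.4 with 10 mM NaCl, protease inhibitors and 1 μg/mL captopril.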

[5] = target: Delta-type opioid receptor (Mus musculus) (UniProt P32300); test: Displacement of DPDPE from Opioid receptor delta 1 of mouse vas deferens (MVD) smooth muscle; procedure, shortened: as §3
[6] = target: T1, Kappa-type opioid receptor; test: Displacement of [3H]U-69593 from Opioid receptor kappa 1 of guinea pig brain membranes (pretreated with BIT and FIT to block mu and delta sites)
Procedure, shortened: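 Guinea pig brain membranes pretreated with BIT and FIT, labelled with [3H]U69,593. Incubation 4–6 h at 25 °C in 50 mM Tris-HCl pH 7.4 with protease inhibitors and 1 μg/mL captopril. Nonspecific binding with 1 μM U69,593. 8–10 concentrations, twice.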

[7] = target: Mu-type opioid receptor (Rattus norvegicus, UniProt P33535); test: Displacement of [3H]DAMGO from Opioid receptor mu 1 of rat brain membranes; format: cell membranes, Membrane
Procedure, shortened: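 Rat brain membranes labelled with [3H]DAMGO. Incubation 4 h at 25 °C in 50 mM Tris-HCl pH 7.4 with protease inhibitor cocktail. Nonspecific binding defined with 20 μM levallorphan. 8–10 test concentrations, run twice; IC50 and slope factor derived.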

[8] = target: T2, Delta-type opioid receptor (Rattus norvegicus, UniProt P33533); test: Displacement of [3H]DADLE from morphine-insensitive Opioid receptor delta 1 (presence of 50 nM morphine) of rat brain membranes; format: cell membranes, Membrane
Procedure, shortened: (§4)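 Rat brain membranes pretreated with (+)-trans-[…], labelled with 2.0 nM [3H]DADLE, plus 50 nM morphine (δcx-2) or 300 nM DELT-II (δcx-1). Incubation 4–6 h at 25 °C in 10 mM Tris-HCl pH 7.4 with 100 mM NaCl, 3 mM MnCl2, 2 μM GTP, 5 mM 2-mercaptoethanol and protease inhibitors. 8–10 concentrations, twice.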

[9] = target: T2, Delta-type opioid receptor; test: Displacement of [3H]DADLE from morphine-sensitive Opioid receptor delta 1 (presence of 300 nM DELT-II) of rat brain membranes; format: cell membranes, Membrane; procedure, shortened: as §4
[10] = target: T2, Delta-type opioid receptor; test: Displacement of [3H]DADLE from Opioid receptor delta 1 of rat brain membranes (DAMGO quenching mu receptor); format: cell membranes, Membrane
Procedure, shortened: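 Rat brain membranes labelled with [3H]DADLE. Incubation 3–4 h at 25 °C in 10 mM Tris-HCl pH 7.4 with 100 mM choline chloride, 3 mM MnCl2, 100 nM DAMGO (μ block) and protease inhibitors. Levallorphan 20 μM for nonspecific binding. 8–10 concentrations, duplicate runs.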

[11] = Relative affinity for guinea pig kappa1 and rat delta receptors
[12] = target: Opioid receptors; mu & delta (Rattus norvegicus) (UniProt P33533+P33535); test: Relative affinity for mu and delta receptors in rat brain membranes; format: cell membranes
[13] = Selectivity for mu receptor of guinea pig Ileum (GPI) and delta receptor of delta opioid receptor of mouse vas deferens (MVD) smooth muscle preparation; format: tissue-based
[14] = organism: Cavia porcellus; test: (§5) Partial agonist activity expressed as inhibition of contraction of guinea pig ileal longitudinal muscle myenteric plexus (GPI) at 1 uM conc.; format: functional, Muscle tissue; procedure, shortened: as §2
[15] = target: Mu-type opioid receptor (Mus musculus) (UniProt P42866); test: Compound was tested for antagonist activity against Opioid receptor mu 1 on electrically stimulated guinea pig ileal longitudinal muscle myenteric plexus (GPI) using PL017 as antagonist ligand. IC50 ratio = IC50(agonist)/IC50 (control); format: functional; conditions: Cavia porcellus; target entry is the homologue from another species
Procedure, shortened: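 Guinea pig ileum longitudinal muscle–myenteric plexus (male Hartley, 250–500 g) in oxygenated Krebs at 37 °C, 1 g tension; 0.1 Hz, 0.4-ms pulses, supramaximal voltage. Control PL-017 curve first; 1 μM compound 30 min, 30 min wash, cumulative PL-017 curve repeated. IC50 ratio = antagonized/unantagonized IC50; n ≥ 3.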

[16] = organism: Cavia porcellus; test: as §5; format: functional, organism-based; conditions: Muscle tissue; procedure, shortened: as §2
[17] = organism: Mus musculus; test: as §1; format: functional, organism-based; conditions: Muscle tissue; procedure, shortened: as §2
[18] = target: Opioid receptors; mu & delta (Homo sapiens) (UniProt P41143+P35372); test: IC50 selectivity for mu receptor of guinea pig Ileum (GPI) and delta receptor of delta opioid receptor of mouse vas deferens (MVD) smooth muscle preparation; format: tissue-based; procedure, shortened: as §2
Sequence of Opioid receptors; mu & delta (Homo sapiens) (P35372 whole entry, looked up): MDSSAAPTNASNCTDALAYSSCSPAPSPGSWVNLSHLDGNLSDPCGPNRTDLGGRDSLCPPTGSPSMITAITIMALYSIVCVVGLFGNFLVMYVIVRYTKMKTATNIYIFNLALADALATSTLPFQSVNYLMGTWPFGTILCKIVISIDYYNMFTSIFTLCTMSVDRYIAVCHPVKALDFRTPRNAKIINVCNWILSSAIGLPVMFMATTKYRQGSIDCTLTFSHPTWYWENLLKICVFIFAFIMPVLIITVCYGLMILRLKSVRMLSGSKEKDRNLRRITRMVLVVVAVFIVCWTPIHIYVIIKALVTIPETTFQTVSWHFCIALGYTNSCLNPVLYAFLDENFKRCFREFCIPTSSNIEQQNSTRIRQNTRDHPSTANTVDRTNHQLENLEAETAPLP
Sequence of Opioid receptors; mu & delta (Homo sapiens) (P41143 whole entry, looked up): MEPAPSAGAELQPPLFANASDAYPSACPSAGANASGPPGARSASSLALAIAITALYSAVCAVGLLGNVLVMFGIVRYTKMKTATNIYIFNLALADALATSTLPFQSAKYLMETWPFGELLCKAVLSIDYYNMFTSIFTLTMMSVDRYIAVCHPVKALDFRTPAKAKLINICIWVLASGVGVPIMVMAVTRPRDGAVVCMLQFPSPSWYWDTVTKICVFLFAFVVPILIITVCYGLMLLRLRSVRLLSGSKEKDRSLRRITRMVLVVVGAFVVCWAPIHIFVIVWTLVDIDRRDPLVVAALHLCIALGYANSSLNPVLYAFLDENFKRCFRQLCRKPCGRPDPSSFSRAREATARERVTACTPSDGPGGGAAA

Sequence of Opioid receptors; mu & delta (Rattus norvegicus) (P33533 whole entry, looked up): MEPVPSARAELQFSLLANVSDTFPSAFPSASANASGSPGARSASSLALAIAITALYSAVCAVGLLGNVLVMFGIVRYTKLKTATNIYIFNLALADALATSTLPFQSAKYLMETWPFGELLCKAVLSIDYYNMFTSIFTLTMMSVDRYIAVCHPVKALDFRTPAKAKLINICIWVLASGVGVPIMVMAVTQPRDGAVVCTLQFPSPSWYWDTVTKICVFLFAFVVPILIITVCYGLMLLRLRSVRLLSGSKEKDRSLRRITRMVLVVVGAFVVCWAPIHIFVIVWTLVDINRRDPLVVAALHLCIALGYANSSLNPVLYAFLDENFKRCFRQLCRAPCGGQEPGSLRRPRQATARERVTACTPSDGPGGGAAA
Sequence of Opioid receptors; mu & delta (Rattus norvegicus) (P33535 whole entry, looked up): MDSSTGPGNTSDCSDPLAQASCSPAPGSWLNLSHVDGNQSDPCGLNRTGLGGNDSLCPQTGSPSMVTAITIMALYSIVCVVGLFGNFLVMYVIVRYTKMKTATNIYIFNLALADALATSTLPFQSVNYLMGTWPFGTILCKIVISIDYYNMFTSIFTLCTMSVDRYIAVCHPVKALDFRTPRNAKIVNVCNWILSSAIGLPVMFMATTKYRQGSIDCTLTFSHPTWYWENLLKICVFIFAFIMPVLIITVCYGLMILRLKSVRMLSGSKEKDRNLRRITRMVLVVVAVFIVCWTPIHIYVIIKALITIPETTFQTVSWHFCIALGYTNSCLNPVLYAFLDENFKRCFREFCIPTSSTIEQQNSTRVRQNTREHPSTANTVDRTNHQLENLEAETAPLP
T2 sequence (P33533 whole entry): as the sequence (P33533 whole entry, looked up) above
Sequence of Mu-type opioid receptor (P33535 whole entry): as the sequence (P33535 whole entry, looked up) above
T1 sequence (P41144 whole entry): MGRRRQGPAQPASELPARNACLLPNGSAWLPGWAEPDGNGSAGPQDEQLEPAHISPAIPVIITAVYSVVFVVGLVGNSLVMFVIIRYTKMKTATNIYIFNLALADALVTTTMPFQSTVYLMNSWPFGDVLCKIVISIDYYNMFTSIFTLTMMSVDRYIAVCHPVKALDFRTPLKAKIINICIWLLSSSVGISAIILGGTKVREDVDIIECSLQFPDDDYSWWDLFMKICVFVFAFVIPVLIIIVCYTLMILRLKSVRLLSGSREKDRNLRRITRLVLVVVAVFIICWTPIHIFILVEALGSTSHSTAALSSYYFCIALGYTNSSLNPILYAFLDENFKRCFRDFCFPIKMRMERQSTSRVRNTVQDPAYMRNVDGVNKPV
Sequence of Delta-type opioid receptor (Mus musculus) (P32300 whole entry): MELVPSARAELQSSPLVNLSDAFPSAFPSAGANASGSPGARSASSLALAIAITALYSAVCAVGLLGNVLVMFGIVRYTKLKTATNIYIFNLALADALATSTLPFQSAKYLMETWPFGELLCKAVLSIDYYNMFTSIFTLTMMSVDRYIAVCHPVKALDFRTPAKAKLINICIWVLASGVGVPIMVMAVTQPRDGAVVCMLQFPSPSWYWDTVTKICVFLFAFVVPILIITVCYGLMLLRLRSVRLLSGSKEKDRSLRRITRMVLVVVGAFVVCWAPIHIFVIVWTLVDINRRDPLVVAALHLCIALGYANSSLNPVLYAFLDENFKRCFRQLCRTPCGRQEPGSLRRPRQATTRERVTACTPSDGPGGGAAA
Sequence of Mu-type opioid receptor (Mus musculus) (P42866 whole entry): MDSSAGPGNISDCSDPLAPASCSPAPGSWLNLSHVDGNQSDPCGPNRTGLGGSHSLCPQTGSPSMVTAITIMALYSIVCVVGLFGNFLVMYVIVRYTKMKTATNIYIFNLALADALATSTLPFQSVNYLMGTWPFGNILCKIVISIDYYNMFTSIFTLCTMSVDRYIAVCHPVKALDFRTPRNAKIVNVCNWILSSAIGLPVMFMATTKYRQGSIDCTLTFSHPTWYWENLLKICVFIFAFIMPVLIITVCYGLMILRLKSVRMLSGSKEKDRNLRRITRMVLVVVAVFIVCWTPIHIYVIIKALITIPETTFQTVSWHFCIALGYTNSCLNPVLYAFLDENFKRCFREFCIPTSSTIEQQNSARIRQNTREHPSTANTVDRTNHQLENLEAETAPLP

Row | Compound | Ke [1] [nM] | Max response [2] [%] | Ke [3] [nM] | Ki [4] [nM] | Ratio [5] | Ki [6] [nM] | Ki [7] [nM] | Ki [8] [nM] | Ki [9] [nM] | Ki [10] [nM] | Selectivity ratio [11] | Selectivity ratio [12] | Selectivity ratio [13] | Max response [14] [%] | Ratio [15] | IC50 [16] [nM] | IC50 [17] [nM] | Selectivity ratio [18]
1 | Oc1ccc2c3c1OC1c4[nH]c5ccc(Oc6ccccc6)cc5c4C[C@@]4(O)[C@@H](C2)N(CC2CC2)CC[C@]314 (some centres undefined) | 770 | 11 | 11 | 199 | 93 | 75.2 | 292 | 4.9 | 204 | 17.9 | 4 | 16 | 70 | 8 |  |  |  | 
2 | Oc1ccc2c3c1OC1c4[nH]c5ccc(-c6ccccc6)cc5c4C[C@@]4(O)[C@@H](C2)N(CC2CC2)CC[C@]314 (some centres undefined) | 110 | 25 | 9.4 | 186 | 110 | 354 | 165 | 24.7 | 121 | 15.8 | 22 | 10 | 12 | 0 |  |  |  | 
3 | Oc1ccc2c3c1OC1c4[nH]c5cccc(-c6ccccc6)c5c4C[C@@]4(O)[C@@H](C2)N(CC2CC2)CC[C@]314 (some centres undefined) | 710 | 22 | 66 | 435 | 16 | 2970 | 1510 | 127 | 284 | 52.4 | 57 | 29 | 11 | 0 | 2.4 |  |  | 
4 | Oc1ccc2c3c1O[C@H]1c4[nH]c5ccccc5c4C[C@@]4(O)[C@@H](C2)N(CC2CC2)CC[C@]314 [NALTRINDOLE] | 43 | 16 | 0.49 | 19.9 |  | 34.1 |  | 0.24 | 12.3 | 0.29 |  |  |  | 18 |  |  |  | 
5 | Oc1ccc2c3c1OC1c4[nH]c5c(Oc6ccccc6)cccc5c4C[C@@]4(O)[C@@H](C2)N(CC2CC2)CC[C@]314 (some centres undefined) |  |  | 0.25 | 56.8 | 4000 | 33.6 | 34.2 | 0.61 | 18.7 | 0.71 | 47 | 48 |  |  |  | 450 | 4100 | 0.11
6 | Oc1ccc2c3c1OC1c4[nH]c5cccc(Oc6ccccc6)c5c4C[C@@]4(O)[C@@H](C2)N(CC2CC2)CC[C@]314 (some centres undefined) | 590 | 27 | 17 | 353 |  | 1310 | 1430 | 114 | 395 | 67.9 | 19 | 21 | 35 | 28 | 2.7 |  |  | 
7 | Oc1ccc2c3c1OC1c4[nH]c5ccc(OCc6ccccc6)cc5c4C[C@@]4(O)[C@@H](C2)N(CC2CC2)CC[C@]314 (some centres undefined) | 560 | 35 | 4.8 | 85.8 | 210 | 82.1 | 81 | 1.7 | 14.9 | 4.4 | 19 | 18 | 117 | 24 | 2.8 |  |  | 
8 | Oc1ccc2c3c1OC1c4[nH]c5cc(-c6ccccc6)ccc5c4C[C@@]4(O)[C@@H](C2)N(CC2CC2)CC[C@]314 (some centres undefined) |  | 36 | 21 | 660 | 49 | 632 | 1280 | 14.2 | 299 | 18 | 35 | 71 |  | 2 |  |  |  | 
9 | Oc1ccc2c3c1OC1c4[nH]c5c(OCc6ccccc6)cccc5c4C[C@@]4(O)[C@@H](C2)N(CC2CC2)CC[C@]314 (some centres undefined) |  |  | 1.7 | 112 | 610 | 258 | 159 | 2.5 | 73.3 | 3.1 | 83 | 51 |  |  |  | 1700 | 9500 | 0.18
10 | Oc1ccc2c3c1OC1c4[nH]c5cccc(OCc6ccccc6)c5c4C[C@@]4(O)[C@@H](C2)N(CC2CC2)CC[C@]314 (some centres undefined) |  | 70 |  | 109 |  | 539 | 360 | 17.2 | 74.1 | 14.8 | 36 | 24 |  | 86 |  |  |  | 

Reference: ChEMBL document CHEMBL1131041 (J Med Chem, 1998)
